Tests used:
[1] = system: NRF2 activity (NQO1-YFP signal, CDDO-activated); test: High-throughput screen and dose response: NRF2 activity; assay type: cell-based, human; settings: Homo sapiens, NCI-H1299, read-out: NRF2 inhibition (IC50, μM)
In short: (§1)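 NQO1-YFP H1299 reporter cells (YFP in NQO1 intron 1, constitutive mCherry) were seeded 1000/well in 384-well plates and cultured overnight. Primary screen: 1 μM compound in 0.1% DMSO, one well each, with CDDO 200 nM and 0.1% DMSO controls. Retests used 10-point serial dilutions from 10 µM in triplicate, with brusatol control. Imaged at 0, 24, 48, 64 h (YFP = NRF2 activity, mCherry = viability); IC₅₀ by curve fit.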

[2] = system: NQO1-YFP H1299 cells; test: Cell viability; assay type: cell-based, human; settings: Homo sapiens, NCI-H1299, read-out: Cell viability (IC50, μM)
In short: as §1

[3] = system: KYSE70 cells; test: High-content cytotoxicity screen; assay type: cell-based, human; settings: Homo sapiens, KYSE-70, 72 h, read-out: Cell proliferation (IC50, μM)
In short: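 Cells were seeded at 1200/well in 384-well plates and cultured overnight. Test compound was added at […] serial dilution from 10 µM, in triplicate, for 3 days. Controls were 0.1% DMSO (negative), 30 µM benzethonium chloride and 0.1% Triton X-100 added just before staining (positive). Cells were stained with 0.5 µg/ml Hoechst and 100 nM YOYO1, four 4× images per well. Normalized total-cell and dead-cell percentages were fitted for IC₅₀.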

[4] = system: STAT3; test: pSTAT3 and STAT3 expression in KYSE70 cells; assay type: cell-based, human; settings: up to 10 μM
In short: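 Nuclear and cytosolic fractions prepared with an extraction kit, or whole-cell lysates in RIPA buffer. Proteins separated by SDS-PAGE, transferred to nitrocellulose, blocked and probed with primary antibody overnight at 4 °C. Chemiluminescence detected on film and quantified by densitometry; band data as mean ± SD, Student's t-test.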

[5] = target: NRF2-ARE binding (Homo sapiens, UniProt Q16236, W24C); test: ELISA-based TransAM NRF2-ARE binding assay with KYSE70 nuclear extracts
In short: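 TransAM ELISA: nuclear extract from untreated KYSE70 cells (20 μg/well) added to wells containing ARE oligonucleotide. Test compound, competitor or mutated competitor added, then 1 h incubation with mild agitation and washing. Anti-NRF2 antibody 1 h, then HRP-conjugated secondary antibody and substrate; A450nm read.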

[6] = target: NRF2 ubiquitination (KYSE450) (Homo sapiens, UniProt Q16236); test: NRF2-IP and ubiquitin western blotting in KYSE450 cells; assay type: cell-based; settings: NRF2^WT-KYSE450; PYR 10 μM, MIT 20 nM; only in the presence of MG132
In short: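 Cells treated with test compound, then with or without MG132 (10 μM), lysed in RIPA buffer. Lysate precleared on protein G agarose 1 h at 4 °C, then incubated with 1 μg anti-NRF2 antibody overnight at 4 °C with rotation. Immunocomplexes captured on protein G agarose 1.5 h at 4 °C, washed, boiled in 2X SDS loading buffer at 95 °C for 5 min, and immunoblotted for ubiquitin.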

[7] = system: adult wild-type mice; test: Dose-finding experiment in adult wild-type mice; assay type: in vivo, mouse
In short: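 Adult wild-type mice, n = 5 per group, dosed orally once daily for 4 weeks with test compound dissolved in N-methyl-2-pyrrolidone:PEG300 (1:9). Grooming, physical strength, movement and body weight tracked during dosing; blood collected for complete blood count, analysed by ANOVA.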

Sequence of NRF2-ARE binding (Q16236 whole entry W24C): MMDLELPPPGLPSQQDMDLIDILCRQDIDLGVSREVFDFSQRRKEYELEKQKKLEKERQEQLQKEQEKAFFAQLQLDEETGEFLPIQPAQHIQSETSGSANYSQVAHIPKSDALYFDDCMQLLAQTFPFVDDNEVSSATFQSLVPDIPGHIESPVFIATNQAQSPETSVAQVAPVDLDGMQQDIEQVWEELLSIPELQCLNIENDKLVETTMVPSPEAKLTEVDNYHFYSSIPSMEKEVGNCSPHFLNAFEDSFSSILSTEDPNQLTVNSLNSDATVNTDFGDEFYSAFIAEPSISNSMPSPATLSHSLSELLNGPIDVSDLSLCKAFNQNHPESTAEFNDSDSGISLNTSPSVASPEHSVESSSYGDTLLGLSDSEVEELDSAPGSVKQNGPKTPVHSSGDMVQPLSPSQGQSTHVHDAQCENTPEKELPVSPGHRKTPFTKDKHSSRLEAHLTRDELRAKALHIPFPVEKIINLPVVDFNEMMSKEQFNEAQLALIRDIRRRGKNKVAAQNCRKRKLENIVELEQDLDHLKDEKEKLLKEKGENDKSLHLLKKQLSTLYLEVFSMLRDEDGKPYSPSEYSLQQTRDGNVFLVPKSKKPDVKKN
Sequence of NRF2 ubiquitination (KYSE450) (Q16236 whole entry): as the sequence (Q16236 whole entry W24C) above, with C24W counted along it

CCc1nc(N)nc(N)c1-c1ccc(Cl)cc1 [PYR, Pyrimethamine]
IC50 [1]: 0.23 µM
IC50 [2]: 1.17 µM
IC50 [3]: > 10 µM
pSTAT3 and STAT3 expression [4]: did not significantly inhibit
NRF2-ARE binding activity [5]: did not observe any changes
NRF2 ubiquitination [6]: slightly promoted NRF2 ubiquitination
Myelosuppression (complete blood count) ([7]; 30 mg/kg/day): not myelosuppressive
Myelosuppression (complete blood count) ([7]; 60 mg/kg/day, p.o., 4 weeks): resulted in myelosuppression including leukopenia and lymphopenia
Impact on body weight and general health ([7]; 15, 30 and 60 mg/kg/day, p.o., 4 weeks): did not observe any negative impact

Reference: article PMC10558795 (Redox Biology, 2023)
